Legend:
SK-MEL-28 = assay: Growth inhibition of human SK-MEL-28 cells incubated for 48 hrs by sulforhodamine B assay; assay type: functional; conditions: SK-MEL-28, 48 h
CCRF-CEM = assay: Growth inhibition of human CCRF-CEM cells incubated for 48 hrs by sulforhodamine B assay; assay type: functional
SW-620 = assay: Growth inhibition of human SW620 cells incubated for 48 hrs by sulforhodamine B assay; assay type: functional; conditions: SW-620, 48 h
BT-549 = assay: Growth inhibition of human BT549 cells incubated for 48 hrs by sulforhodamine B assay; assay type: functional; conditions: BT-549, 48 h
PC-3 = assay: Growth inhibition of human PC3 cells incubated for 48 hrs by sulforhodamine B assay; assay type: functional; conditions: PC-3, 48 h
HCT-15 = assay: Growth inhibition of human HCT15 cells incubated for 48 hrs by sulforhodamine B assay; assay type: functional; conditions: HCT-15, 48 h
HL-60(TB) = assay: Growth inhibition of human HL-60(TB) cells incubated for 48 hrs by sulforhodamine B assay; assay type: functional; conditions: HL-60, 48 h
NCI/ADR-RES = assay: Growth inhibition of human NCI/ADR-RES cells incubated for 48 hrs by sulforhodamine B assay; assay type: functional
SNB-19 = assay: Growth inhibition of human SNB19 cells incubated for 48 hrs by sulforhodamine B assay; assay type: functional; conditions: SNB-19, 48 h
A549 = assay: Growth inhibition of human A549/ATCC cells incubated for 48 hrs by sulforhodamine B assay; assay type: functional; conditions: A549, 48 h
LOX IMVI = assay: Growth inhibition of human LOXIMVI cells incubated for 48 hrs by sulforhodamine B assay; assay type: functional
CAKI-1 = assay: Growth inhibition of human Caki1 cells incubated for 48 hrs by sulforhodamine B assay; assay type: functional; conditions: CAKI-1, 48 h
MDA-MB-468 = assay: Growth inhibition of human MDA-MB-468 cells incubated for 48 hrs by sulforhodamine B assay; assay type: functional; conditions: MDA-MB-468, 48 h
UACC-62 = assay: Growth inhibition of human UACC62 cells incubated for 48 hrs by sulforhodamine B assay; assay type: functional; conditions: UACC-62, 48 h
UACC-257 = assay: Growth inhibition of human UACC257 cells incubated for 48 hrs by sulforhodamine B assay; assay type: functional; conditions: UACC-257, 48 h
OVCAR-5 = assay: Growth inhibition of human OVCAR5 cells incubated for 48 hrs by sulforhodamine B assay; assay type: functional; conditions: OVCAR-5, 48 h
K562 = assay: Growth inhibition of human K562 cells incubated for 48 hrs by sulforhodamine B assay; assay type: functional; conditions: K562, 48 h
ACHN = assay: Growth inhibition of human ACHN cells incubated for 48 hrs by sulforhodamine B assay; assay type: functional
RXF 393 = assay: Growth inhibition of human RXF393 cells incubated for 48 hrs by sulforhodamine B assay; assay type: functional; conditions: RXF 393, 48 h
SF-295 = assay: Growth inhibition of human SF295 cells incubated for 48 hrs by sulforhodamine B assay; assay type: functional; conditions: SF-295, 48 h
Malme-3M = assay: Growth inhibition of human MALME-3M cells incubated for 48 hrs by sulforhodamine B assay; assay type: functional
SNB-75 = assay: Growth inhibition of human SNB75 cells incubated for 48 hrs by sulforhodamine B assay; assay type: functional; conditions: SNB-75, 48 h
SR = assay: Growth inhibition of human SR cells incubated for 48 hrs by sulforhodamine B assay; assay type: functional
RPMI-8226 = assay: Growth inhibition of human RPMI8226 cells incubated for 48 hrs by sulforhodamine B assay; assay type: functional; conditions: RPMI-8226, 48 h
Mus musculus = assay: Toxicity in Balb/cJ mouse assessed as body weight loss administered three times weekly measured every 2 days during compound dosing; conditions: in vivo, 48 h
Summary of the method: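 Female BALB/cJ mice, 8 weeks old, bearing orthotopic 4T1-Luc2-GFP allografts (7,500 cells implanted in mammary fat pad #4). Dosing began one week after implantation: intraperitoneal, three times weekly, in 5% Pharmasolve plus 5% Solutol HS in normal saline. Body weight reported as percent change at day 40 versus starting weight, with n = 9–10 and one-way ANOVA against untreated controls.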

SF-268 = assay: Growth inhibition of human SF268 cells incubated for 48 hrs by sulforhodamine B assay; assay type: functional; conditions: SF-268, 48 h
DU-145 = assay: Growth inhibition of human DU145 cells incubated for 48 hrs by sulforhodamine B assay; assay type: functional; conditions: DU-145, 48 h
Bos taurus = organism: Bos taurus; assay: Displacement of [3H]colchicine from bovine brain tubulin at 1 uM measured after 10 mins by liquid scintillation counting method relative to control
Hs-578T = assay: Growth inhibition of human Hs578T cells incubated for 48 hrs by sulforhodamine B assay; assay type: functional
HCT-116 = assay: Growth inhibition of human HCT116 cells incubated for 48 hrs by sulforhodamine B assay; assay type: functional; conditions: HCT-116, 48 h
A-431 = assay: Cytotoxicity against human A431 cells; assay type: functional, cell-based
NCI-H460 = assay: Growth inhibition of human NCI-H460 cells incubated for 48 hrs by sulforhodamine B assay; assay type: functional; conditions: NCI-H460, 48 h
MOLT-4 = assay: Growth inhibition of human MOLT4 cells incubated for 48 hrs by sulforhodamine B assay; assay type: functional; conditions: MOLT-4, 48 h
HOP-92 = assay: Growth inhibition of human HOP92 cells incubated for 48 hrs by sulforhodamine B assay; assay type: functional; conditions: HOP-92, 48 h
IGROV-1 = assay: Growth inhibition of human IGROV1 cells incubated for 48 hrs by sulforhodamine B assay; assay type: functional; conditions: IGROV-1, 48 h
SK-MEL-5 = assay: Growth inhibition of human SK-MEL-5 cells incubated for 48 hrs by sulforhodamine B assay; assay type: functional; conditions: SK-MEL-5, 48 h
OVCAR-3 = assay: Growth inhibition of human OVCAR3 cells incubated for 48 hrs by sulforhodamine B assay; assay type: functional; conditions: OVCAR-3, 48 h
MDA-MB-435 = assay: Growth inhibition of human MDA-MB-435 cells incubated for 48 hrs by sulforhodamine B assay; assay type: functional; conditions: MDA-MB-435, 48 h
NCI-H322M = assay: Growth inhibition of human NCI-H322M cells incubated for 48 hrs by sulforhodamine B assay; assay type: functional
Chorioallantoic membrane = assay: Antiangiogenic activity in Leghorn chicken egg chorioallantoic membrane assessed as inhibition of human VEGF-165/bFGF-induced blood vessels formation measured after 40 hrs by microscopic method; assay type: functional, tissue-based; conditions: Gallus gallus
U-251 = assay: Growth inhibition of human U251 cells incubated for 48 hrs by sulforhodamine B assay; assay type: functional; conditions: U-251, 48 h
KM12 = assay: Growth inhibition of human KM12 cells incubated for 48 hrs by sulforhodamine B assay; assay type: functional; conditions: KM12, 48 h
NCI-H226 = assay: Growth inhibition of human NCI-H226 cells incubated for 48 hrs by sulforhodamine B assay; assay type: functional; conditions: NCI-H226, 48 h
NCI-H23 = assay: Growth inhibition of human NCI-H23 cells incubated for 48 hrs by sulforhodamine B assay; assay type: functional; conditions: NCI-H23, 48 h
HT-29 = assay: Growth inhibition of human HT-29 cells incubated for 48 hrs by sulforhodamine B assay; assay type: functional; conditions: HT-29, 48 h
786-0 = assay: Growth inhibition of human 786-0 cells incubated for 48 hrs by sulforhodamine B assay; assay type: functional; conditions: 786-0, 48 h

## COc1ccc(N(C)c2nc(C)nc3c(Cc4ccccc4)cn(C)c23)cc1.Cl
SK-MEL-28
  GI50: 0.0487 µM
CCRF-CEM
  GI50: 0.0335 µM
SW-620
  GI50: 0.0384 µM
BT-549
  GI50: 0.0482 µM
PC-3
  GI50: 0.0496 µM
HCT-15
  GI50: 0.0381 µM
HL-60(TB)
  GI50: 0.0268 µM
NCI/ADR-RES
  GI50: 0.0328 µM
SNB-19
  GI50: 0.0547 µM
A549
  GI50: 0.044 µM
LOX IMVI
  GI50: 0.0588 µM
CAKI-1
  GI50: 0.0566 µM
MDA-MB-468
  GI50: 0.0301 µM
UACC-62
  GI50: 0.475 µM
UACC-257
  GI50: 0.0782 µM
OVCAR-5
  GI50: 0.269 µM
K562
  GI50: 0.0337 µM
ACHN
  GI50: 0.172 µM
RXF 393
  GI50: 0.0254 µM
SF-295
  GI50: 0.0304 µM
Malme-3M
  GI50: 0.0177 µM
SNB-75
  GI50: 0.0278 µM
SR
  GI50: 0.0338 µM
RPMI-8226
  GI50: 0.0369 µM
Mus musculus
  MTD: 50 mg/kg
SF-268
  GI50: 0.35 µM
DU-145
  GI50: 0.0444 µM
Bos taurus
  inhibition: 73%
Hs-578T
  GI50: 0.0623 µM
HCT-116
  GI50: 0.035 µM
A-431
  IC50: 1.2 µM
NCI-H460
  GI50: 0.0387 µM
MOLT-4
  GI50: 0.0508 µM
HOP-92
  GI50: 0.0471 µM
IGROV-1
  GI50: 0.0958 µM
SK-MEL-5
  GI50: 0.0542 µM
OVCAR-3
  GI50: 0.0352 µM
MDA-MB-435
  GI50: 0.0214 µM
NCI-H322M
  GI50: 0.0736 µM
Chorioallantoic membrane
  IC50: 2.2 µM
U-251
  GI50: 0.0443 µM
KM12
  GI50: 0.0445 µM
NCI-H226
  GI50: 0.304 µM
NCI-H23
  GI50: 0.0458 µM
HT-29
  GI50: 0.0351 µM
786-0
  GI50: 0.0932 µM

Reference: ChEMBL document CHEMBL3997769, “Discovery and preclinical evaluation of 7-benzyl-N-(substituted)-pyrrolo[3,2-d]pyrimidin-4-amines as single agents with microtubule targeting effects along with triple-acting angiokinase inhibition as antitumor agents” (Bioorg Med Chem, 2017)
